Data reported in ChEMBL document CHEMBL5032510, “Identification of Novel Fused Heteroaromatics-Based MALT1 Inhibitors by High-Throughput Screening to Treat B Cell Lymphoma” (J Med Chem, 2021).

How the values were obtained:
[1] = AUC (0 to t) in CD-1 mouse at 1 mg/kg, ip by LC-MS/MS analysis; format: ADME, organism-based; parameters: dose 1 mg/kg; details: in vivo
Procedure, shortened: (§1)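 Compound formulated in 5% DMSO + 5% Tween-80 in 90% saline and given to male ICR (CD-1) mice (n = 9) at 10 mg/kg po, 1 mg/kg ip or 1 mg/kg iv. Blood was drawn via the jugular vein at set time points and held on ice. Plasma was separated by centrifugation and stored at −80 °C before PK parameters were derived.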

[2] = Intraperitoneal bioavailability in CD-1 mouse at 1 mg/kg by LC-MS/MS analysis; details: in vivo, ip
[3] = Induction of apoptosis in human HBL1 cells assessed as dead cells at 10 uM measured after 24 hrs by Annexin V-FITC/ Propidium iodide staining based flow cytometry (reference value: 2.32%); format: functional
[4] = Induction of apoptosis in human HBL1 cells assessed as viable cells at 2 uM measured after 24 hrs by Annexin V-FITC/ Propidium iodide staining based flow cytometry (reference value: 88.1%); format: functional; details: read-out: Activity
[5] = Cmax in CD-1 mouse at 10 mg/kg, po by LC-MS/MS analysis; format: ADME, organism-based; parameters: route oral, dose 10 mg/kg; details: in vivo; procedure, shortened: as §1
[6] = Half life in CD-1 mouse at 1 mg/kg, ip by LC-MS/MS analysis; format: ADME, organism-based; details: in vivo; procedure, shortened: as §1
TMD8 [7] = assay: Induction of apoptosis in human TMD8 cells assessed as late apoptotic cells at 5 uM measured after 24 hrs by Annexin V-FITC/ Propidium iodide staining based flow cytometry (reference value: 2.19%); format: functional
[8] = Drug concentration in tumor of NCG mouse xenografted with human TMD8 cells at 30 mg/kg/day, ip measured after 13 days; format: ADME, organism-based, Neoplasm; details: time 13 day, read-out: Drug uptake
Procedure, shortened: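 TMD8 cells (5 × 10⁶) were implanted subcutaneously into the right flank of 6-week-old female NCG mice. At day 10, when tumors were palpable, mice were randomized into groups of eight. Dosing was ip at 30 mg/kg for 13 consecutive days; controls received HPBCD (20% PEG 400) ip. TGI was based on mean tumor weight of treated versus control groups. Intratumoral drug level was measured after 13 days of dosing.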

TMD8 [9] = assay: Induction of apoptosis in human TMD8 cells assessed as dead cells at 10 uM measured after 24 hrs by Annexin V-FITC/ Propidium iodide staining based flow cytometry (reference value: 0%); format: functional
[10] = target: T1, Mucosa-associated lymphoid tissue lymphoma translocation protein 1 (Homo sapiens, UniProt Q9UDY8); assay: Inhibition of N-terminal his-tagged GCN4 leucine zipper fused human MALT1 […] expressed in Escherichia coli using Ac-LVSR-AMC as substrate by HTS assay
T1 sequence (Q9UDY8 whole entry): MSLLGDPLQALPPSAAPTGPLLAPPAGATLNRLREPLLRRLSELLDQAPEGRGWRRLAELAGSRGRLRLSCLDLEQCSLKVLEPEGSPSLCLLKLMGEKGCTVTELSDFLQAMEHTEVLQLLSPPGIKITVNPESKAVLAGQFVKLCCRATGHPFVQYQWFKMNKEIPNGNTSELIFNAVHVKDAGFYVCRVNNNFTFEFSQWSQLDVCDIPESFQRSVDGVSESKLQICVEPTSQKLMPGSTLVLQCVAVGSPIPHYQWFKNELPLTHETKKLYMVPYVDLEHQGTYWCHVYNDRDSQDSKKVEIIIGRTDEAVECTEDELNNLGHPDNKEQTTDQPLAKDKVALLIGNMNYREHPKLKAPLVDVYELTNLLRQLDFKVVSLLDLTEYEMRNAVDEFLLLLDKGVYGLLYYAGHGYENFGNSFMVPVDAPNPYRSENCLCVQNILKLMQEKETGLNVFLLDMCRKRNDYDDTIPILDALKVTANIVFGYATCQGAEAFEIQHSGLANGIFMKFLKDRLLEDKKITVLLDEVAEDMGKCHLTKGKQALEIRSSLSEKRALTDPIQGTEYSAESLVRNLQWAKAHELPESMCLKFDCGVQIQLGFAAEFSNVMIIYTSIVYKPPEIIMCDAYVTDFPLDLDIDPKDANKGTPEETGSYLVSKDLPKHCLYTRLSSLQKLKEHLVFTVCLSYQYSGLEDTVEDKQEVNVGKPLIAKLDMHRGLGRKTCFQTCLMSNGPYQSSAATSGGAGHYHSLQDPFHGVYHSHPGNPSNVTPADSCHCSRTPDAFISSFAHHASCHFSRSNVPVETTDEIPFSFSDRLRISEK

OCI-Ly1 [11] = assay: Induction of apoptosis in human OCI-Ly1 cells assessed as dead cells at 5 uM measured after 24 hrs by Annexin V-FITC/ Propidium iodide staining based flow cytometry (reference value: 0.365%); format: functional
[12] = MRT (0 to t) in CD-1 mouse at 1 mg/kg, iv by LC-MS/MS analysis; format: ADME, organism-based; details: in vivo
Procedure, shortened: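 Male ICR (CD-1) mice (n = 9). Compound formulated in 5% DMSO + 5% Tween-80 in 90% saline and dosed 10 mg/kg po, 1 mg/kg ip or 1 mg/kg iv. Blood drawn from the jugular vein at set time points and held on ice. Plasma separated by centrifugation and stored at −80 °C before parameter derivation.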

TMD8 [13] = assay: Induction of apoptosis in human TMD8 cells assessed as dead cells at 5 uM measured after 24 hrs by Annexin V-FITC/ Propidium iodide staining based flow cytometry (reference value: 0 %); format: functional
OCI-Ly1 [14] = assay: Induction of apoptosis in human OCI-Ly1 cells assessed as late apoptotic cells at 10 uM measured after 24 hrs by Annexin V-FITC/ Propidium iodide staining based flow cytometry (reference value: 0.548%); format: functional
TMD8 [15] = assay: Induction of apoptosis in human TMD8 cells assessed as early apoptotic cells at 5 uM measured after 24 hrs by Annexin V-FITC/ Propidium iodide staining based flow cytometry (reference value: 6.97%); format: functional
[16] = Apparent volume of distribution in CD-1 mouse at 1 mg/kg, iv by LC-MS/MS analysis; format: ADME, organism-based; details: in vivo, read-out: Vz; procedure, shortened: as §1
[17] = Induction of apoptosis in human HBL1 cells assessed as dead cells at 2 uM measured after 24 hrs by Annexin V-FITC/ Propidium iodide staining based flow cytometry (reference value: 2.32%); format: functional
OCI-Ly1 [18] = assay: Induction of apoptosis in human OCI-Ly1 cells assessed as viable cells at 5 uM measured after 24 hrs by Annexin V-FITC/ Propidium iodide staining based flow cytometry (reference value: 97.8%); format: functional; details: read-out: Activity
[19] = Induction of apoptosis in human HBL1 cells assessed as viable cells at 10 uM measured after 24 hrs by Annexin V-FITC/ Propidium iodide staining based flow cytometry (reference value: 88.1%); format: functional; details: read-out: Activity
OCI-Ly1 [20] = assay: Induction of apoptosis in human OCI-Ly1 cells assessed as viable cells at 2 uM measured after 24 hrs by Annexin V-FITC/ Propidium iodide staining based flow cytometry (reference value: 97.8%); format: functional; details: read-out: Activity
TMD8 [21] = assay: Induction of apoptosis in human TMD8 cells assessed as dead cells at 2 uM measured after 24 hrs by Annexin V-FITC/ Propidium iodide staining based flow cytometry (reference value: 0%); format: functional

With `COc1ccc(OC)c(NC(=O)c2sc(=S)n(-c3ccc(C(F)(F)F)cc3)c2NC(=O)CCl)c1` as the molecule, how does the AUC(0-t) [1] read?
Its AUC(0-t) is 732 ng·h/mL.

And the bioavailability [2]?
The bioavailability was 72%.

And the Activity [3]?
The Activity was 1.04%.

What about the viability at 2 µM [4] of the same molecule?
The viability at 2 µM was 85.8%.

What about the Cmax [5] of the same molecule?
The Cmax was 1530 ng/mL.

What about the half-life [6] of the same molecule?
Its half-life is 4.5 h.

And the Activity (TMD8 [7])?
Its Activity is 25.7%.

And the concentration at 312 h [8]?
Its concentration at 312 h is 1130 ng/g.

And the Activity (TMD8 [9])?
The Activity was 0.625%.

And the IC50 [10]?
Its IC50 is 5.3 µM.

And the Activity (OCI-Ly1 [11])?
Its Activity is 0.204%.

What about the MRT last [12] of the same molecule?
Its MRT last is 5.66 h.

And the Activity (TMD8 [13])?
The Activity was 0.422%.

And the Activity (OCI-Ly1 [14])?
The Activity was 1.53%.

What about the Activity (TMD8 [15]) of the same molecule?
Its Activity is 58.9%.

And the Vd [16]?
The Vd was 4.82 L/kg.

What about the Activity [17] of the same molecule?
The Activity was 1.94%.

What about the viability at 5 µM (OCI-Ly1 [18]) of the same molecule?
The viability at 5 µM was 97.4%.

And the viability at 10 µM [19]?
The viability at 10 µM was 6.11%.

What about the viability at 2 µM (OCI-Ly1 [20]) of the same molecule?
Its viability at 2 µM is 97.4%.

What about the Activity (TMD8 [21]) of the same molecule?
Its Activity is 0.048%.
